Calls of active or inactive are those of the source. The rule behind the calls is not given here.
Assays:
D(2) dopamine receptor [1] = molecular target: T1, D(2) dopamine receptor (Homo sapiens, UniProt P14416); experiment: Inhibition of [3H]spiperone binding to human Dopamine receptor D2S stably transfected in GH4C1 (rat pituitary) cells at 100 nM; conditions: Pituitary gland cell
[2] = molecular target: T2, Adrenergic receptor alpha-1 (Rattus norvegicus) (UniProt P15823+P23944+P43140); experiment: Inhibition of 7-methoxy-[3H]-prazosin binding to Alpha-1 adrenergic receptor in rat frontal cortex tissue at 100 nM
[3] = molecular target: T3, D(4) dopamine receptor (Homo sapiens) (UniProt P21917); experiment: Inhibition of [3H]spiperone binding to human Dopamine receptor D4.2 stably transfected in human embryonic kidney […] cells at 100 nM
T3 sequence (whole entry): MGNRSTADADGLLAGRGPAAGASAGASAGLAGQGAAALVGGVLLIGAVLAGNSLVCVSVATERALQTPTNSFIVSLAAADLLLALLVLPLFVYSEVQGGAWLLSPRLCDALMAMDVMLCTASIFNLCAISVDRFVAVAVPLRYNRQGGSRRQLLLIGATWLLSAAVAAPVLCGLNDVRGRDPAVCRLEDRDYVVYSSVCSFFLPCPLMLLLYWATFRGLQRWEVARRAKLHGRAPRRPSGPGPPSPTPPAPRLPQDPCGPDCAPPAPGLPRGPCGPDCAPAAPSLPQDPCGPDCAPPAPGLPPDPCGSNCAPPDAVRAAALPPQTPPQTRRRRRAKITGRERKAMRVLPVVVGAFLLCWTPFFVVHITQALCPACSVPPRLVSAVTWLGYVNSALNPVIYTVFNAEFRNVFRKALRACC

D(4) dopamine receptor [4] = molecular target: T4, D(4) dopamine receptor (Homo sapiens, UniProt P21917); experiment: Ability to displace [3H]spiperone from human Dopamine receptor D4.2 stably transfected in human embryonic kidney […] cells
T4 sequence (P21917 whole entry): T3 sequence (whole entry)
Outline: (§1)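 Radioligand binding on stably transfected cell lines: hD4 (D4.2 subtype) in HEK […] cells and hD2 (short isoform) in GH4C1 rat pituitary cells. Ki derived by Cheng–Prusoff transformation, reported as mean of at least two determinations ± SEM.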

D(2) dopamine receptor [5] = molecular target: T1, D(2) dopamine receptor; experiment: Ability to displace [3H]spiperone from human Dopamine receptor D2S stably transfected in GH4C1 (rat pituitary) cells; type: cell-based, Pituitary gland cell
Outline: as §1

[6] = molecular target: T5, Adrenergic receptor alpha-1 (Rattus norvegicus, UniProt P15823+P23944+P43140); experiment: Binding affinity towards Alpha-1 adrenergic receptor using 7-methoxy-[3H]-prazosin as radioligand in rat frontal cortex tissue; type: tissue-based
T5 sequence (P15823 whole entry): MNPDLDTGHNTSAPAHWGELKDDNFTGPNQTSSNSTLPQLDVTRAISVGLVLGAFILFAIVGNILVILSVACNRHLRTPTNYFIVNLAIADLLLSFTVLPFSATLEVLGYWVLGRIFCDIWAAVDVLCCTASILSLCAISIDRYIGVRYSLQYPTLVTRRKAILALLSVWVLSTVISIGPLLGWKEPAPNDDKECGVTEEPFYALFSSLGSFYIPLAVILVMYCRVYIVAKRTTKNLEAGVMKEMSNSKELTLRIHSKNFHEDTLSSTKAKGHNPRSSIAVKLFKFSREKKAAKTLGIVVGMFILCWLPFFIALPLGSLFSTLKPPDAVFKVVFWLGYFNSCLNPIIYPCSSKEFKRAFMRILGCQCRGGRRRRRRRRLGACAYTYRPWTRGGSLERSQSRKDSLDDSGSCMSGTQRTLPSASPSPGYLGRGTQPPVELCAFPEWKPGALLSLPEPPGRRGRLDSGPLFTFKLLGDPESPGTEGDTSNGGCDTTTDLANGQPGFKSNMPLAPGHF
T5 sequence (P23944 whole entry): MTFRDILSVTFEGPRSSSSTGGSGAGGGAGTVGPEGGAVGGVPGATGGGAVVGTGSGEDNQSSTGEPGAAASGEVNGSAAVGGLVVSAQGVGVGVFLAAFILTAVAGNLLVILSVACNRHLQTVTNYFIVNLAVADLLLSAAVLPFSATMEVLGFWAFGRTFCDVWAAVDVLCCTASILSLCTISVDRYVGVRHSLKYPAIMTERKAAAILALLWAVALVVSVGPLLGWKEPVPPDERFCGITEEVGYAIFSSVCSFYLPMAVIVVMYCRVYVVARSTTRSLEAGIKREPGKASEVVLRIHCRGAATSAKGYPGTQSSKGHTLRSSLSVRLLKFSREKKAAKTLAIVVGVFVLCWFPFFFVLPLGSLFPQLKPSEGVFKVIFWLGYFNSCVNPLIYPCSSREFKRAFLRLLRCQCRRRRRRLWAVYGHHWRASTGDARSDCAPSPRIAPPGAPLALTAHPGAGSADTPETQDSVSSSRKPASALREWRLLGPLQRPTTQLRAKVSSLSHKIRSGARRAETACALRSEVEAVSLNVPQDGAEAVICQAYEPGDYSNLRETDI
T5 sequence (P43140 whole entry): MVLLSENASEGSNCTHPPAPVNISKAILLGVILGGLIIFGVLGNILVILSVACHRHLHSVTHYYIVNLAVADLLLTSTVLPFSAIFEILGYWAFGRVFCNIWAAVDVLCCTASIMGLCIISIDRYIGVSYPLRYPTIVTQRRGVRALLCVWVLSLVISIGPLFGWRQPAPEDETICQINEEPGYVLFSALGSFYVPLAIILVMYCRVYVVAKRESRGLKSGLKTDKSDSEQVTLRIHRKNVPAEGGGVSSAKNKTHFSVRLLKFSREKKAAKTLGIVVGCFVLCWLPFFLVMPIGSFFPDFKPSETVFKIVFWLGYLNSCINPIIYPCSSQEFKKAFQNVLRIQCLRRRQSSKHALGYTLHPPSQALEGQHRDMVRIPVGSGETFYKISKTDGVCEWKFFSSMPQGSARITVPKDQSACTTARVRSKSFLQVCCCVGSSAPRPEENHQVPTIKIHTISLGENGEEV
Outline: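 Rat frontal cortex tissue as α1 receptor source, 7-methoxy-[3H]-prazosin as radioligand, clozapine as reference. Ki obtained by Cheng–Prusoff transformation; mean of at least two determinations ± SEM.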

D(2) dopamine receptor [7] = molecular target: T1, D(2) dopamine receptor; experiment: Inhibition of [3H]spiperone binding to human Dopamine receptor D2S stably transfected in GH4C1 (rat pituitary) cells at 100 nM; IA denotes inactive; conditions: Pituitary gland cell
[8] = molecular target: T2, Adrenergic receptor alpha-1 (Rattus norvegicus); experiment: Inhibition of 7-methoxy-[3H]-prazosin binding to Alpha-1 adrenergic receptor in rat frontal cortex tissue at 100 nM; IA denotes inactive
D(4) dopamine receptor [9] = molecular target: T4, D(4) dopamine receptor; experiment: Inhibitory concentration required to reverse the dopamine inhibition of forskolin-stimulated adenyl cyclase activity in CHO cells stably expressing hD4 receptor; type: functional, cell-based

T1 sequence (P14416 whole entry): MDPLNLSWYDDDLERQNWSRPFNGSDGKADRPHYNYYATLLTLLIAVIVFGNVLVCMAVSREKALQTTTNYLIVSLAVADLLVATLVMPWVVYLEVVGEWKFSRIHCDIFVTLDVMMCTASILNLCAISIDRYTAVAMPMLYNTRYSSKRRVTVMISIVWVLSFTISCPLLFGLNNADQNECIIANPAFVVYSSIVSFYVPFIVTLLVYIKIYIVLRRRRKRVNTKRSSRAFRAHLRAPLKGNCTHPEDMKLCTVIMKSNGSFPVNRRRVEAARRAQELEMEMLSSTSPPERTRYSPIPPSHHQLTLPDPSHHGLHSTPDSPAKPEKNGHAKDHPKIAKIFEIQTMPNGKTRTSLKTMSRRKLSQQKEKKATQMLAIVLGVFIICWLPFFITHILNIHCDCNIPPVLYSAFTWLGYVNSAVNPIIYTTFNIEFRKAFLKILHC

Ki (D(4) dopamine receptor [4]) | Ki (D(2) dopamine receptor [5]) | Ki [6] | SMILES | other results
 |  |  | CN(C(=O)c1ccc(-c2ccsc2)cc1)[C@H]1CCN(Cc2ccccc2)C1 | inhibition (D(2) dopamine receptor [1]): 7.4%; inhibition [2]: 0.29%; inhibition [3]: 40%
17 nM | 4000 nM |  | O=C(NC1CCN(Cc2ccccc2)C1)c1ccc(-c2cccc(F)c2)cc1 (configuration not stated) | 
2 nM | 1000 nM | 610 nM | O=C(N[C@H]1CCN(Cc2ccccc2)C1)c1ccc(-c2ccsc2)cc1 | 
2 nM | 1200 nM |  | O=C(NC1CCN(Cc2ccccc2)C1)c1ccc(-c2ccsc2)cc1 (configuration not stated) | 
3 nM | 980 nM | 1200 nM | O=C(N[C@H]1CCN(Cc2ccccc2)C1)c1ccc(-c2cccs2)cc1 | 
24 nM | 1500 nM | 330 nM | O=C(N[C@@H]1CCN(Cc2ccccc2)C1)c1ccc(-c2cccs2)cc1 | 
5 nM | 2600 nM |  | O=C(NC1CCN(Cc2ccccc2)C1)c1ccc(-c2ccc(Cl)cc2)cc1 (configuration not stated) | 
17 nM | 8000 nM |  | O=C(NC1CCN(Cc2ccccc2)C1)c1ccc(-c2ccc(C(F)(F)F)cc2)cc1 (configuration not stated) | 
24 nM | 5000 nM |  | Nc1cccc(-c2ccc(C(=O)NC3CCN(Cc4ccccc4)C3)cc2)c1 (configuration not stated) | 
 |  |  | O=S(=O)(N[C@H]1CCN(Cc2ccccc2)C1)c1ccc(-c2cccs2)cc1 | inhibition (D(2) dopamine receptor [7]): inactive; inhibition [3]: 13%; inhibition [8]: inactive
3 nM | 600 nM |  | O=C(NC1CCN(Cc2ccccc2)C1)c1ccc(-c2ccccc2)cc1 (configuration not stated) | IC50 (D(4) dopamine receptor [9]): 1500 nM
8 nM | 120 nM |  | O=C(NC1CCN(Cc2ccccc2)C1)c1ccc(-c2ccc(F)cc2)cc1 (configuration not stated) | 
1.5 nM | 60 nM | 160 nM | O=C(N[C@H]1CCN(Cc2ccccc2)C1)c1cccc(-c2cccs2)c1 | 
2 nM | 70 nM | 140 nM | O=C(N[C@H]1CCN(Cc2ccccc2)C1)c1cccc(-c2ccsc2)c1 | 
3 nM | 840 nM |  | O=C(NC1CCN(Cc2ccccc2)C1)c1ccc(-c2cccs2)cc1 (configuration not stated) | 
70 nM | 3700 nM |  | O=Cc1ccc(-c2ccc(C(=O)NC3CCN(Cc4ccccc4)C3)cc2)cc1 (configuration not stated) | 
4 nM | 150 nM |  | O=C(NC1CCN(Cc2ccccc2)C1)c1cccc(-c2ccccc2)c1 (configuration not stated) | 
18 nM | 900 nM | 170 nM | O=C(N[C@@H]1CCN(Cc2ccccc2)C1)c1ccc(-c2ccsc2)cc1 | 
17 nM | 4000 nM |  | CSc1ccc(-c2ccc(C(=O)NC3CCN(Cc4ccccc4)C3)cc2)cc1 (configuration not stated) | 
3.4 nM | 94 nM | 170 nM | O=C(N[C@@H]1CCN(Cc2ccccc2)C1)c1cccc(-c2ccsc2)c1 | 
36 nM | 3100 nM |  | O=Cc1ccccc1-c1ccc(C(=O)NC2CCN(Cc3ccccc3)C2)cc1 (configuration not stated) | 

Source: ChEMBL document CHEMBL1137866, “N-(1-Benzylpyrrolidin-3-yl)arylbenzamides as potent and selective human dopamine D4 antagonists” (Bioorg Med Chem Lett, 2004)
